“Also recorded” adds a separate entry of the source. Where two headings read alike, the source gives them in different places.
Columns and labels:
human α2AAR [1] = molecular target: T1, human α2AAR (Homo sapiens, UniProt P08913); assay: ebBRET-based EMTA G protein and β-arrestin coupling panel; assay type: cell-based
T1 sequence (P08913 1-465): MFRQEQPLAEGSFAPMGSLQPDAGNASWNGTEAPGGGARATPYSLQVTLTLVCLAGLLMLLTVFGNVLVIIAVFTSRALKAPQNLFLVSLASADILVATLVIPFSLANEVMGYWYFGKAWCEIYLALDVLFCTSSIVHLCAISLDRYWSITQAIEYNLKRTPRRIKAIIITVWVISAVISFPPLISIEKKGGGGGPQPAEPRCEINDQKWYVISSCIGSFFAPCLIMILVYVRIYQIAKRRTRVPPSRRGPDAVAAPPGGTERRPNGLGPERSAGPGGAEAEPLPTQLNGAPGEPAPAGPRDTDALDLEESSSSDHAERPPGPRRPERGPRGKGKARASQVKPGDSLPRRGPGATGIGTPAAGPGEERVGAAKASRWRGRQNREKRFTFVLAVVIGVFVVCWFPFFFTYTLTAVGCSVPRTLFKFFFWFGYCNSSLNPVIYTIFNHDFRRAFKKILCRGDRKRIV
Method in brief: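 ebBRET in HEK293SL cells transfected with premixed biosensor DNA plus α2AAR using PEI (3:1). DNA was 0.57 μg, or 1 μg total for G12/13, and cells were seeded at 3.5×10^4 cells/well for 48 h. Gα activation was read as translocation of RlucII-tagged effectors (p63-RhoGEF for Gq/11, Rap1-GAP for Gi/o, PDZ-RhoGEF for G12/13) to rGFP-CAAX. β-arrestin-1/2-RlucII was also read against rGFP-CAAX. Cells sat in Tyrode HEPES 1 h, then received increasing compound concentrations 10 min at 37°C, with 1 μM Prolume purple for the final 6 min.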

human α2AAR [2] = molecular target: T1, human α2AAR; assay: Internalization assay with rGFP-CAAX and rGFP-FYVE biosensors; assay type: cell-based; conditions: for receptor internalization: both biosensors
[3] = test system: α2AAR D128^3.32 mutant receptors; assay type: cell-based, human
human α2AAR [4] = molecular target: T1, human α2AAR; assay: Gαi BRET G protein activation assay; assay type: cell-based
Method in brief: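 HEK293T cells were co-transfected with α2AAR, Gαi1-RLucII, Gβ1 and Gγ2-GFP10. After 48 h the medium was replaced with PBS and cells were stimulated with ligand for 10 min at 37°C. Coelenterazine 400a (2.5 µM final) was added 5 min before reading. BRET was taken as acceptor/donor emission (515/410 nm) and normalised to buffer (0%) and maximal norepinephrine (100%). There were 3–17 experiments, each in duplicate. Receptor surface expression was checked by anti-FLAG ELISA.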

Pharmacokinetics in mice = assay type: in vivo; conditions: 10-mg/kg i.v. and 30-mg/kg p.o.
Method in brief: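 C57BL/6 mice were dosed 10 mg/kg i.v. or 30 mg/kg p.o., with vehicle-dosed groups alongside. One analogue was formulated in 20% v/v HβCD in saline. Sparse sampling used three mice per time point (one for vehicle). Blood was drawn from the orbital sinus into K3EDTA under tribromoethanol (150 mg/kg i.p.), and plasma was spun at 4000 rpm, 10 min, 4°C. Brain was homogenised in ice-cold PBS. Samples were analysed by HPLC-MS/MS; values below LLOQ were set to zero.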

[5] = Metabolic stability in rat liver microsomes; assay type: in vitro ADME; conditions: male rat liver microsomes, 1 hour, 20 μM
Method in brief: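 Pooled male Sprague Dawley rat liver microsomes (0.25 mg protein per tube) were incubated with test compound or a positive control (20 µM final). Buffer was 50 mM Tris, 5 mM MgCl2, pH 7.4. Incubation was at 37°C on a rotating carousel.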

[6] = test system: spared nerve injury (SNI) mice; assay: SNI model of neuropathic pain, mechanical; assay type: in vivo
Method in brief: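 Spared nerve injury: under isoflurane, two of the three sciatic nerve branches were ligated and transected distally, leaving the sural nerve intact. Testing was done 7–14 days after injury. Atipamezole (2 mg/kg i.p.) was given 15 min before s.c. agonist, and testing followed 30 min after agonist. Hindpaw thresholds were measured with von Frey filaments by the up-down method, by a blinded experimenter.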

naïve (uninjured) mice = assay: Mechanical withdrawal thresholds in naïve mice; assay type: in vivo; conditions: 5 mg/kg s.c.
Method in brief: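 Uninjured mice were habituated for 1 h in Plexiglas cylinders and tested 30 min after s.c. dosing. Hindpaw mechanical thresholds were found with von Frey filaments by the up-down method. The experimenter was blind to treatment, and animals were randomly assigned to compound or vehicle.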

mice [7] = assay: Tail flick; assay type: in vivo; conditions: tail flick 50°C, s.c.
Method in brief: (§1)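 WT and α2AAR D79N mice were habituated for 1 h in cylinders and tested 30 min after s.c. dosing. The tail was immersed in a 50°C water bath to measure heat sensitivity. The experimenter was blind to treatment.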

α2AAR D79N mutant mice = assay: Tail flick; assay type: in vivo; conditions: tail flick 50°C, versus WT
Method in brief: as §1

mice [8] = assay: Rotarod motor test; assay type: in vivo
Method in brief: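 Mice were first trained three times for 5 min on an accelerating rotating rod before any compound. They were then tested 30 min after s.c. dosing, with the experimenter blind to treatment.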

[9] = molecular target: α2AAR D128^3.32 mutant receptors (Homo sapiens, UniProt P08913, D128A); assay type: cell-based; conditions: D128^3.32A versus wild type
Sequence of α2AAR D128^3.32 mutant receptors (Homo sapiens, UniProt P08913, D128A) (P08913 whole entry D128A): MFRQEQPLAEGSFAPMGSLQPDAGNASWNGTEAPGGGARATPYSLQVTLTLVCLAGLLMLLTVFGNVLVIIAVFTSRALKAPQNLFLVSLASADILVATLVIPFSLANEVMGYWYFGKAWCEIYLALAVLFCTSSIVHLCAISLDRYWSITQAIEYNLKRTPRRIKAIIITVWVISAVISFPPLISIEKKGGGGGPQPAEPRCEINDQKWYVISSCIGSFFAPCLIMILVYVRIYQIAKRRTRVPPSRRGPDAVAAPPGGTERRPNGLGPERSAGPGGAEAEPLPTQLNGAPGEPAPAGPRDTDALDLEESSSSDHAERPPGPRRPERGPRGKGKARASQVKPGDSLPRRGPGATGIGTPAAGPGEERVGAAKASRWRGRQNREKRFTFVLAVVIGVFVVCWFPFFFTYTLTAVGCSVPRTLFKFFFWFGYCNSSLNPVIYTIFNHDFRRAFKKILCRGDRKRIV

mice [10] = assay: Constipation assay; conditions: i.p.; morphine 10 mg/kg, dexmedetomidine 30 μg/kg, ‘9087 5 mg/kg; versus vehicle
human α2BAR = molecular target: T2, human α2BAR (Homo sapiens, UniProt P18089); assay: Radioligand binding, human α2BAR; conditions: read-out: Kd of radioligand; saturation, HEK293T membranes
T2 sequence (P18089 1-450): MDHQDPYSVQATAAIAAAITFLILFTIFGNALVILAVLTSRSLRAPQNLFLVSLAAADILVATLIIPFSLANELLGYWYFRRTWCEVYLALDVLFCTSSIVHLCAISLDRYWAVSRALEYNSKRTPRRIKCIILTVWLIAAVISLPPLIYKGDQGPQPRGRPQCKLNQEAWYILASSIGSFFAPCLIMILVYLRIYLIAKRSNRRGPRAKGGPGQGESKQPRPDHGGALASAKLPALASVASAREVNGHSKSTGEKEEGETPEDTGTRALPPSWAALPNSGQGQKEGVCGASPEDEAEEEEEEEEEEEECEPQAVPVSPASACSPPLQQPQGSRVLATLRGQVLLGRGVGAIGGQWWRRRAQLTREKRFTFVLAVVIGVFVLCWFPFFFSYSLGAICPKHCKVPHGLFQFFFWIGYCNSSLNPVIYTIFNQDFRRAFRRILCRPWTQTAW

murine α2AAR = molecular target: T3, murine α2AAR (Mus musculus, UniProt Q01338); assay: Radioligand binding, murine α2AAR; conditions: read-out: Kd of radioligand; saturation, HEK293T membranes
T3 sequence (Q01338 1-465): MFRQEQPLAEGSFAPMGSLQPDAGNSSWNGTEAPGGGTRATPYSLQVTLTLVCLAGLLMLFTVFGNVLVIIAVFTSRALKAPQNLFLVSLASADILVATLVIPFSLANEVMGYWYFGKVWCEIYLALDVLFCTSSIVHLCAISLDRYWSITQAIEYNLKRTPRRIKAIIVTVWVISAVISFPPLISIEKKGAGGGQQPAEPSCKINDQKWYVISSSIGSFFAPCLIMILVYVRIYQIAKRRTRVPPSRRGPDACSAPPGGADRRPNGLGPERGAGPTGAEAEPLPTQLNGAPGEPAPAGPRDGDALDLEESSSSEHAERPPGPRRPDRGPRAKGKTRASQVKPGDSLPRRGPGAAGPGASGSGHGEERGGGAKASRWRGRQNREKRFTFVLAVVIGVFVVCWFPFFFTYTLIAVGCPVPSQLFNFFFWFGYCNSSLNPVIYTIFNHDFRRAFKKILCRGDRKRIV

human α2AAR [11] = molecular target: T1, human α2AAR; assay: Radioligand binding, human α2AAR; conditions: read-out: Kd of radioligand; saturation, HEK293T membranes
human α2C = molecular target: T4, human α2C (Homo sapiens, UniProt P18825); assay: Radioligand binding, α2C; conditions: read-out: Kd of radioligand; saturation, HEK293T membranes
T4 sequence (P18825 1-462): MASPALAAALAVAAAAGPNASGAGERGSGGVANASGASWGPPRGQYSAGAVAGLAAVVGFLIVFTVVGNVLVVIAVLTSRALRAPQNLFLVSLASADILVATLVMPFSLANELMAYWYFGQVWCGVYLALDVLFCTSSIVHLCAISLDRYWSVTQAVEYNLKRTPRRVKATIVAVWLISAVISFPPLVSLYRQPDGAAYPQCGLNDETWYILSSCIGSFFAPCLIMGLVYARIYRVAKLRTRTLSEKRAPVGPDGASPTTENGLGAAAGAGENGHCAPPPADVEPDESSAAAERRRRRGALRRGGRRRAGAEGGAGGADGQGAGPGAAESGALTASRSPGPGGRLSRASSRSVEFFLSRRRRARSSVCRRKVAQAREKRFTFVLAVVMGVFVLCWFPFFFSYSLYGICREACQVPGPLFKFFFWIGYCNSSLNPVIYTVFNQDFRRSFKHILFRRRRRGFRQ

NC[C@H](O)c1ccc(O)c(O)c1 [norepinephrine]
G protein and β-arrestin subtype signaling profile (human α2AAR [1]): strongly activated multiple additional G proteins and β-arrestins
receptor internalization (human α2AAR [2]): comparable responses for both biosensors
Gi activation and β-arrestin recruitment on substitutions to D128^3.32 [3]: almost complete loss

Clc1ccc2cccc(Nc3ccncc3)c2c1 [PS75]
increased potency compared with ‘9087 (human α2AAR [4]; Gi activation): 11 fold
Emax, Gi activation (human α2AAR [4]; Gαi BRET, % of norepinephrine response): 82%
EC50 (human α2AAR [4]; abstract): 4.8 nM
G protein and β-arrestin subtype signaling profile (human α2AAR [1]): preferentially activated Gi, Go, and Gz (Gi/o/z) signaling; also recorded: retained the preferential signaling through the Gi/o versus other G protein families and β-arrestins
receptor internalization (human α2AAR [2]): negligible receptor internalization
disappearance of α2AARs from the plasma membrane (human α2AAR [2]; α2AAR-RlucII/rGFP-CAAX biosensor): no effect
relocalization of the receptors in endosomes (human α2AAR [2]; α2AAR-RlucII/rGFP-FYVE biosensor): marginal effect at the highest concentrations
oral bioavailability (Pharmacokinetics in mice): fully bio-available
metabolic stability [5]: remain largely unmodified
effect of atipamezole on the agonist's effect ([6]; atipamezole 2 mg/kg i.p. 15 min before agonist): partially reversed
effect on mechanical thresholds / allodynia ([6]; s.c.): completely reversed the mechanical hypersensitivity
baseline mechanical withdrawal thresholds (naïve (uninjured) mice): did increase the mechanical thresholds
withdrawal latencies (mice [7]): increased withdrawal latencies
analgesia in D79N mutant mice (α2AAR D79N mutant mice): substantially decreases the analgesia
reduction of analgesia in D79N mutant mice (α2AAR D79N mutant mice): > 50%
motor impairment and sedation (mice [8]): did not have an effect on the rotarod test; also recorded: do not cause sedation or motor impairment at analgesic doses

Brc1c(NC2=NCCN2)ccc2nccnc12 [brimonidine]
G protein and β-arrestin subtype signaling profile (human α2AAR [1]): strongly activated multiple additional G proteins and β-arrestins
receptor internalization (human α2AAR [2]): comparable responses for both biosensors

Cc1cccc([C@H](C)c2cnc[nH]2)c1C [dexmedetomidine]
G protein and β-arrestin subtype signaling profile (human α2AAR [1]): strongly activated multiple additional G proteins and β-arrestins
receptor internalization (human α2AAR [2]): about half of this response
Gi EC50 fold higher [9]: 170,000 fold
Gi activation and β-arrestin recruitment on substitutions to D128^3.32 [3]: almost complete loss
analgesia in D79N mutant mice (α2AAR D79N mutant mice): no longer induced analgesia in the mutant mice
analgesia in D79N mutant mice (α2AAR D79N mutant mice; listed as DEX): substantially decreases the analgesia
motor impairment and sedation (mice [8]): complete sedation; also recorded: full sedation
motor impairment and sedation (mice [8]; listed as DEX): significant impairment and complete sedation at higher doses

CN1CC[C@]23c4c5ccc(O)c4O[C@H]2[C@@H](O)C=C[C@H]3[C@H]1C5 [morphine]
analgesia in D79N mutant mice (α2AAR D79N mutant mice): does not affect; also recorded: not significantly altered by the mutation
constipation, accumulated pellets over 6 hours (mice [10]): induced constipation

COC1(C2=NCCN2)COc2ccccc2O1 (centres unmarked) [[^3H]RX82,1002]
Kd (human α2BAR): 2.3 ± 0.52 nM
Kd (murine α2AAR): 1.8 ± 0.61 nM
Kd (human α2AAR [11]): 0.54 ± 0.024 nM
Kd (human α2C): 0.58 ± 0.11 nM
